Legend:
Type in all cases: functional, Canis lupus familiaris
[1] = tested on: Canis familiaris; assay: Time interval between the end of treatment and restoration of the CFR pattern of blood flow to control levels at iv dose of 300 ug/kg +30 ug/kg/min (n=4)
Method in brief: (§1)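 Anesthetized open-chest mongrel dogs (10-15 kg) with partially obstructed circumflex coronary artery; iv bolus plus constant infusion of drug in saline as mesylate/bismesylate salt. Duration scored as the time from the end of drug treatment until the cyclic flow reduction pattern returns to control levels. Mean ± SEM.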

[2] = tested on: Canis familiaris; assay: Time interval between the start of treatment and the first change in the CFR pattern of blood flow in the stenosed coronary artery at iv dose of 300 ug/kg +30 ug/kg/min (n=3)
Method in brief: (§2)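 Stenosed circumflex coronary artery in pentobarbital-anesthetized open-chest mongrel dogs (10-15 kg), drug iv in saline (mesylate/bismesylate salt), bolus followed by constant infusion. Onset measured as the time from the start of drug treatment to the first change in the cyclic flow reduction pattern of coronary blood flow. Mean ± SEM.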

[3] = tested on: Canis familiaris; assay: In vivo inhibitory effect on Cyclical flow reductions (CFR) induced by intracoronary platelet aggregation in stenosed Canine coronary arteries at iv dose of 100 ug/kg +10 ug/kg/min (n=3)
Method in brief: (§3)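 Adult mongrel dogs (10-15 kg, either sex), sodium pentobarbital anesthesia (30 mg/kg iv), positive-pressure ventilation. Aortic pressure via femoral artery catheter. Drug given iv via femoral vein in saline as mesylate/bismesylate salt, bolus then constant infusion. Values mean ± SEM.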

[4] = tested on: Canis familiaris; assay: In vivo inhibitory effect on Cyclical flow reductions (CFR) induced by intracoronary platelet aggregation in stenosed Canine coronary arteries at iv dose of 300 ug/kg +30 ug/kg/min (n=3); method in brief: as §3
[5] = tested on: Canis familiaris; assay: Time interval between the start of treatment and the first change in the CFR pattern of blood flow in the stenosed coronary artery at iv dose of 100 ug/kg +10 ug/kg/min (n=3); method in brief: as §2
[6] = tested on: Canis familiaris; assay: Time interval between the end of treatment and restoration of the CFR pattern of blood flow to control levels at iv dose of 100 ug/kg +10 ug/kg/min (n=3); method in brief: as §1
[7] = tested on: Canis familiaris; assay: Time interval between the start of treatment and the first change in the CFR pattern of blood flow in the stenosed coronary artery at iv dose of 100 ug/kg +10 ug/kg/min (n=10); method in brief: as §2
[8] = tested on: Canis familiaris; assay: In vivo inhibitory effect on Cyclical flow reductions (CFR) induced by intracoronary platelet aggregation in stenosed Canine coronary arteries at iv dose of 1000 ug/kg +100 ug/kg/min (n=4); method in brief: as §3
[9] = tested on: Canis familiaris; assay: Time interval between the end of treatment and restoration of the CFR pattern of blood flow to control levels at iv dose of 1000 ug/kg +100 ug/kg/min (n=4); method in brief: as §1
[10] = tested on: Canis familiaris; assay: Time interval between the start of treatment and the first change in the CFR pattern of blood flow in the stenosed coronary artery at iv dose of 300 ug/kg +30 ug/kg/min (n=4); method in brief: as §2
[11] = tested on: Canis familiaris; assay: In vivo inhibitory effect on Cyclical flow reductions (CFR) induced by intracoronary platelet aggregation in stenosed Canine coronary arteries at iv dose of 30 ug/kg +3 ug/kg/min (n=4); method in brief: as §3
[12] = tested on: Canis familiaris; assay: Time interval between the start of treatment and the first change in the CFR pattern of blood flow in the stenosed coronary artery at iv dose of 1000 ug/kg +100 ug/kg/min (n=4); method in brief: as §2
[13] = tested on: Canis familiaris; assay: Time interval between the end of treatment and restoration of the CFR pattern of blood flow to control levels at iv dose of 100 ug/kg +10 ug/kg/min (n=10); method in brief: as §1
[14] = tested on: Canis familiaris; assay: In vivo inhibitory effect on Cyclical flow reductions (CFR) induced by intracoronary platelet aggregation in stenosed Canine coronary arteries at iv dose of 300 ug/kg +30 ug/kg/min (n=4); method in brief: as §3
[15] = tested on: Canis familiaris; assay: In vivo inhibitory effect on Cyclical flow reductions (CFR) induced by intracoronary platelet aggregation in stenosed Canine coronary arteries at iv dose of 100 ug/kg +10 ug/kg/min (n=10); method in brief: as §3
[16] = tested on: Canis familiaris; assay: Time interval between the start of treatment and the first change in the CFR pattern of blood flow in the stenosed coronary artery at iv dose of 300 ug/kg +30 ug/kg/min (n=2-4); method in brief: as §2
[17] = tested on: Canis familiaris; assay: In vivo inhibitory effect on Cyclical flow reductions (CFR) induced by intracoronary platelet aggregation in stenosed Canine coronary arteries at iv dose of 300 ug/kg +30 ug/kg/min (n=2-4); method in brief: as §3

SMILES	Time to offset [1]	Time to onset [2]	Rating [3]	Rating [4]	Time to onset [5]	Time to offset [6]	Time to onset [7]	Rating [8]	Time to offset [9]	Time to onset [10]	Rating [11]	Time to onset [12]	Time to offset [13]	Rating [14]	Rating [15]	Time to onset [16]	Rating [17]
Cc1c(OCCN2CCSCC2)ccc2c(=O)cc(N3CCOCC3)oc12	12 min	9 min	2	2.3	17 min	5.3 min											
Cc1c(OCCN2CCN(C)CC2)ccc2c(=O)cc(N3CCOCC3)oc12	60 min						5 min	3	73 min	1 min	0	1 min	25 min	3	1.9		
Cc1c(OCCN2CCCCC2)ccc2c(=O)cc(N3CCOCC3)oc12	67 min							2.5	23 min			7 min				2 min	1.3
